How the values were obtained:
Hs-578T = test: Compound was evaluated for in vitro activity against Hs 578.T breast cancer cell lines (Human tumor cells ); assay type: functional, cell-based
Outline: (§1)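 NCI Developmental Therapeutics Program human tumor cell panel; drug exposure in 96-well plates for the last 48 h of a 72-h incubation, then cells stained for total protein with sulforhodamine B per the standard NCI protocol. Data supplied by NCI.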

SF-539 = test: Compound was evaluated for in vitro activity against SF-539 CNS cell lines (Human tumor cells ); assay type: functional, cell-based
Outline: (§2)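 Total protein then stained with sulforhodamine B following the standard NCI protocol. Data supplied by the NCI Developmental Therapeutics Program.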

HCT-15 = test: Compound was evaluated for in vitro activity against HCT-15 Colon cell lines (Human tumor cells ); assay type: functional, cell-based; outline: as §1
ACHN = test: Compound was evaluated for in vitro activity against ACHN kidney cell lines (Human tumor cells ); assay type: functional, cell-based; outline: as §1
MDA-MB-435 = test: Compound was evaluated for in vitro activity against MDA-MB-435 breast cancer cell lines (Human tumor cells ); assay type: functional, cell-based; outline: as §1
UACC-257 = test: Compound was evaluated for in vitro activity against UACC-257 Melanoma cell lines (Human tumor cells ); assay type: functional, cell-based; outline: as §1
A498 = test: Compound was evaluated for in vitro activity against A498 kidney cell lines (Human tumor cells ); assay type: functional, cell-based; outline: as §1
SR = test: Compound was evaluated for in vitro activity against SR leukemia cell lines (Human tumor cells ); assay type: functional, cell-based; outline: as §1
NCI-H23 = test: Compound was evaluated for in vitro activity against NCI-H23 lung cancer cell lines (Human tumor cells ); assay type: functional, cell-based; outline: as §1
BT-549 = test: Compound was evaluated for in vitro activity against BT-549 breast cancer cell lines (Human tumor cells ); assay type: functional, cell-based; outline: as §1
M14 = test: Compound was evaluated for in vitro activity against M14 Melanoma cell lines (Human tumor cells ); assay type: functional, cell-based; outline: as §1
SK-MEL-28 = test: Compound was evaluated for in vitro activity against SK-MEL28 Melanoma cell lines (Human tumor cells ); assay type: functional, cell-based; outline: as §1
OVCAR-3 = test: Compound was evaluated for in vitro activity against OVCAR-3 Ovary cell lines (Human tumor cells ); assay type: functional, cell-based; outline: as §2
U-251 = test: Compound was evaluated for in vitro activity against U251 CNS cell lines (Human tumor cells ); assay type: functional, cell-based; outline: as §1
Dihydrofolate reductase = biological target: T1, Dihydrofolate reductase (Homo sapiens, UniProt P00374); test: Compound was evaluated for the inhibition of Dihydrofolate reductase at concentration ranged from 0.15-0.50 uM
T1 sequence (P00374 whole entry): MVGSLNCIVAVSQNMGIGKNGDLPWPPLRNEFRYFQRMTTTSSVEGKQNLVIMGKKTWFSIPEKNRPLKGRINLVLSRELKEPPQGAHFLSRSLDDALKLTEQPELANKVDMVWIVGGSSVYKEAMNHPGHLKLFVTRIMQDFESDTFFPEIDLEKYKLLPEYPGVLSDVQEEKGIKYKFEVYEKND

RPMI-8226 = test: Compound was evaluated for in vitro activity against RPMI-8226 leukemia cell lines (Human tumor cells ); assay type: functional, cell-based; outline: as §1
HCT-116 = test: Compound was evaluated for in vitro activity against HCT116 Colon cell lines (Human tumor cells ); assay type: functional, cell-based; outline: as §1
SK-MEL-5 = test: Compound was evaluated for in vitro activity against SK-MEL-5 Melanoma cell lines (Human tumor cells ); assay type: functional, cell-based; outline: as §1
786-0 = test: Compound was evaluated for in vitro activity against 786-0 kidney cell lines (Human tumor cells ); assay type: functional, cell-based; outline: as §1
SK-MEL-2 = test: Compound was evaluated for in vitro activity against SK-MEL-2 Melanoma cell lines (Human tumor cells ); assay type: functional, cell-based; outline: as §1
SF-268 = test: Compound was evaluated for in vitro activity against SF-268 CNS cell lines (Human tumor cells ); assay type: functional, cell-based; outline: as §1
OVCAR-4 = test: Compound was evaluated for in vitro activity against OVCAR-4 Ovary cell lines (Human tumor cells ); assay type: functional, cell-based; outline: as §1
DU-145 = test: Compound was evaluated for in vitro activity against DU-145 prostate cell lines (Human tumor cells ); assay type: functional, cell-based; outline: as §1
NCI-H226 = test: Compound was evaluated for in vitro activity against NCI-H226 lung cancer cell lines (Human tumor cells ); assay type: functional, cell-based; outline: as §1
[1] = Compound was tested for in vitro antitumor activity, using SCC25 human head and neck squamous carcinoma cells; assay type: functional; conditions: SCC-25
Outline: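 Clonogenic assay: SCC25 cells exposed to graded drug concentrations for 72 h at 37 °C, 5% CO2, in DMEM with 10% FBS and hydrocortisone ([…]). Then replated as single cells at drug-dependent densities and grown in drug-free medium 10-14 days. Colonies stained with crystal violet; only colonies of ≥50 cells scored. IC50 is mean ± SD of ≥3 assays on different days.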

K562 = test: Compound was evaluated for in vitro activity against K562 leukemia cell lines (Human tumor cells ); assay type: functional, cell-based; outline: as §1
COLO 205 = test: Compound was evaluated for in vitro activity against COLO 205 Colon cell lines (Human tumor cells ); assay type: functional, cell-based; outline: as §2
OVCAR-5 = test: Compound was evaluated for in vitro activity against OVCAR-5 Ovary cell lines (Human tumor cells ); assay type: functional, cell-based; outline: as §1
MCF7 = test: Compound was evaluated for in vitro activity against MCF-7 breast cancer cell lines (Human tumor cells ); assay type: functional, cell-based; outline: as §2
TK-10 = test: Compound was evaluated for in vitro activity against TK-10 kidney cell lines (Human tumor cells ); assay type: functional, cell-based; outline: as §1
CCRF-CEM = test: Compound was evaluated for in vitro activity against CCRF-CEM leukemia cell lines (Human tumor cells ); assay type: functional, cell-based; outline: as §1
KM12 = test: Compound was evaluated for in vitro activity against KM-12 Colon cell lines (Human tumor cells ); assay type: functional, cell-based; outline: as §1
A549 = test: Compound was evaluated for in vitro activity against A549/ATCC lung cancer cell lines (Human tumor cells )
HCC 2998 = test: Compound was evaluated for in vitro activity against HCC2998 Colon cell lines (Human tumor cells ); assay type: functional, cell-based; outline: as §1
EKVX = test: Compound was evaluated for in vitro activity against EKVX lung cancer cell lines (Human tumor cells ); assay type: functional, cell-based; outline: as §1
NCI-H522 = test: Compound was evaluated for in vitro activity against NCI-H522 lung cancer cell lines (Human tumor cells ); assay type: functional, cell-based; outline: as §1
NCI-H460 = test: Compound was evaluated for in vitro activity against NCI-H460 lung cancer cell lines (Human tumor cells ); assay type: functional, cell-based; outline: as §1
UACC-62 = test: Compound was evaluated for in vitro activity against UACC-62 Melanoma cell lines (Human tumor cells ); assay type: functional, cell-based; outline: as §1
SF-295 = test: Compound was evaluated for in vitro activity against SF-295 CNS cell lines (Human tumor cells ); assay type: functional, cell-based; outline: as §1
HL-60 = test: Compound was evaluated for in vitro activity against HL-60(TB) leukemia cell lines (Human tumor cells ); assay type: functional, cell-based; outline: as §1
SNB- = test: Compound was evaluated for in vitro activity against […] CNS cell lines (Human tumor cells ); assay type: functional, cell-based; outline: as §1
MOLT-4 = test: Compound was evaluated for in vitro activity against MOLT-4 leukemia cell lines (Human tumor cells ); assay type: functional, cell-based; outline: as §1
LOX IMVI = test: Compound was evaluated for in vitro activity against LOXIMV1 Melanoma cell lines (Human tumor cells ); assay type: functional, cell-based; outline: as §2
T47D = test: Compound was evaluated for in vitro activity against T-47D breast cancer cell lines (Human tumor cells ); assay type: functional, cell-based; outline: as §1
Malme-3M = test: Compound was evaluated for in vitro activity against MALME-3M Melanoma cell lines (Human tumor cells ); assay type: functional, cell-based; outline: as §1
HOP-92 = test: Compound was evaluated for in vitro activity against HOP-92 lung cancer cell lines (Human tumor cells ); assay type: functional, cell-based; outline: as §1
RXF 393 = test: Compound was evaluated for in vitro activity against RXF-393 kidney cell lines (Human tumor cells ); assay type: functional, cell-based; outline: as §1
OVCAR-8 = test: Compound was evaluated for in vitro activity against OVCAR-8 Ovary cell lines (Human tumor cells ); assay type: functional, cell-based; outline: as §1
NCI/ADR-RES = test: Compound was evaluated for in vitro activity against NCI/ADR-RES breast cancer cell lines (Human tumor cells ); assay type: functional, cell-based; outline: as §2
PC-3 = test: Compound was evaluated for in vitro activity against PC-3 prostate cell lines (Human tumor cells ); assay type: functional, cell-based; outline: as §1
IGROV-1 = test: Compound was evaluated for in vitro activity against IGROV1 Ovary cell lines (Human tumor cells ); assay type: functional, cell-based; outline: as §1

## Cc1c(CNc2ccc(C(=O)NC(CCCNC(=O)c3ccccc3C(=O)O)C(=O)O)cc2)cnc2nc(N)nc(N)c12 (stereo unspecified)
Hs-578T
  IC50: 100 nM
SF-539
  IC50: 0.46 nM
HCT-15
  IC50: 0.45 nM
ACHN
  IC50: 0.39 nM
MDA-MB-435
  IC50: 0.6 nM
UACC-257
  IC50: 470 nM
A498
  IC50: > 1000 nM
SR
  IC50: 0.45 nM
NCI-H23
  IC50: 1.5 nM
BT-549
  IC50: > 1000 nM
M14
  IC50: 0.66 nM
SK-MEL-28
  IC50: 190 nM
OVCAR-3
  IC50: 17 nM
U-251
  IC50: 3.6 nM
Dihydrofolate reductase
  Ki: 0.0004 nM
RPMI-8226
  IC50: 0.84 nM
HCT-116
  IC50: 0.58 nM
SK-MEL-5
  IC50: 0.64 nM
786-0
  IC50: < 0.1 nM
SK-MEL-2
  IC50: > 1000 nM
SF-268
  IC50: 0.36 nM
OVCAR-4
  IC50: > 1000 nM
DU-145
  IC50: < 1 nM
NCI-H226
  IC50: 0.62 nM
[1]
  IC50: 0.72 nM
K562
  IC50: < 0.1 nM
COLO 205
  IC50: 6.7 nM
OVCAR-5
  IC50: 200 nM
MCF7
  IC50: 0.7 nM
TK-10
  IC50: > 1000 nM
CCRF-CEM
  IC50: 0.57 nM
KM12
  IC50: 0.52 nM
A549
  IC50: 0.42 nM
HCC 2998
  IC50: 0.9 nM
EKVX
  IC50: 2.5 nM
NCI-H522
  IC50: 1.5 nM
NCI-H460
  IC50: 0.38 nM
UACC-62
  IC50: 0.4 nM
SF-295
  IC50: 0.59 nM
HL-60
  IC50: < 1 nM
SNB-
  IC50: 2.2 nM
MOLT-4
  IC50: 0.57 nM
LOX IMVI
  IC50: < 0.1 nM
T47D
  IC50: > 1000 nM
Malme-3M
  IC50: 47 nM
HOP-92
  IC50: > 1000 nM
RXF 393
  IC50: 380 nM
OVCAR-8
  IC50: 0.32 nM
NCI/ADR-RES
  IC50: 0.3 nM
PC-3
  IC50: < 0.1 nM
IGROV-1
  IC50: 0.52 nM

## CN(Cc1cnc2nc(N)nc(N)c2n1)c1ccc(C(=O)N[C@@H](CCC(=O)O)C(=O)O)cc1 [METHOTREXATE]
Hs-578T
  IC50: > 1000 nM
MDA-MB-435
  IC50: > 1000 nM
UACC-257
  IC50: 790 nM
A498
  IC50: > 1000 nM
SR
  IC50: 33 nM
BT-549
  IC50: > 1000 nM
M14
  IC50: 32 nM
SK-MEL-28
  IC50: > 1000 nM
U-251
  IC50: 63 nM
RPMI-8226
  IC50: 33 nM
SK-MEL-2
  IC50: > 1000 nM
OVCAR-4
  IC50: > 1000 nM
DU-145
  IC50: 45 nM
NCI-H226
  IC50: > 1000 nM
[1]
  IC50: 15 nM
K562
  IC50: 26 nM
COLO 205
  IC50: 870 nM
OVCAR-5
  IC50: 980 nM
TK-10
  IC50: > 1000 nM
CCRF-CEM
  IC50: 29 nM
KM12
  IC50: 33 nM
A549
  IC50: 33 nM
HCC 2998
  IC50: 110 nM
EKVX
  IC50: > 1000 nM
NCI-H522
  IC50: 450 nM
SF-295
  IC50: 36 nM
HL-60
  IC50: 39 nM
SNB-
  IC50: > 1000 nM
MOLT-4
  IC50: 28 nM
T47D
  IC50: > 1000 nM
Malme-3M
  IC50: > 1000 nM
HOP-92
  IC50: > 1000 nM
RXF 393
  IC50: > 1000 nM
PC-3
  IC50: 27 nM
IGROV-1
  IC50: 65 nM

Reference: ChEMBL document CHEMBL1131440, “Synthesis and potent antifolate activity and cytotoxicity of B-ring deaza analogues of the nonpolyglutamatable dihydrofolate reductase inhibitor Nalpha-(4-amino-4-deoxypteroyl)-Ndelta-hemiphthaloyl- L-ornithine (PT523)” (J Med Chem, 1998)
